Assay results reported in publication PMC3770484 (European journal of medicinal chemistry, 2013).

What was measured:
[1] = test system: human tumor cell line panel (A549, KB, KBvin, and DU145); experiment: SRB cytotoxicity, range over the whole HTCL panel; format: cell-based; conditions: read-out: GI50 range over HTCL panel
Method in brief: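 Sulforhodamine B growth assay on human A-549, KB, DU145 and KBvin lines; KBvin is a vincristine-resistant, P-gp-expressing KB subline. Paclitaxel served as reference.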

[2] = test system: tubulin (colchicine site); experiment: Inhibition of [3H]colchicine binding to tubulin; conditions: tubulin 1 μM, [3H]colchicine 5 μM, 10 min at 37 °C, ± SD
Method in brief: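 Tritiated colchicine (5.0 μM) incubated with 1.0 μM tubulin and test compound at 5.0 or 1.0 μM for 10 min at 37 °C. At this point about 40-60% of maximum colchicine binding occurs in controls. Percent inhibition of binding reported. Compounds inhibiting by more than 80% at 5 μM were retested at 1 μM.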

| Structure (SMILES) | GI50 [1] [nM] | Inhibition of colchicine binding (%) inhibition ([2]; inhibitor at 1 μM) [%] | Inhibition of colchicine binding (%) inhibition ([2]; inhibitor at 5 μM) [%] |
| --- | --- | --- | --- |
| COc1ccc2c(c1)CCCN2c1nc(Cl)nc2ccccc12 [Compound 6d, N-(2′-Chloroquinazol-4′-yl)-6-methoxy-1,2,3,4-tetrahydroquinoline] | 1.5 to 1.7 | – | – |
| COc1ccc(/C=C\c2cc(OC)c(OC)c(OC)c2)cc1O [CA4, combretastatin A-4] | – | 90 ± 0.2 | 98 ± 0.6 |
